Measured values from PMC7814958 (Nuclear medicine and biology, 2020).
“And” between values parts separate entries of the source, which are not always exact repeats. Identical values can stand only once.

Columns and labels:
[1] = tested on: ASCT-2 expressing wild-type HEK-293 cells; experiment: Inhibition of [3H]glutamine uptake in wild-type HEK-293 cell line; type: cell-based; details: 50 μM glutamine; 5 min, 37 °C; n=3
Method in brief: (§1)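 Wild-type or CRISPR-Cas9 SLC1A5-knockout HEK-293 cells grown in DMEM (10% FCS, 1% L-glutamine), seeded at 175,000 cells/mL on poly-D-lysine-coated wells the day before. Washed in HEPES+ (pH 7.4), then given 50 μM [3H]-L-glutamine/glutamine ± test compound. Stopped with ice-cold PBS+BSA, washed, lysed in 0.1 M NaOH, scintillation-counted, BCA protein-normalized. Knockout checked by flow cytometry.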

ASCT-2 transporter [2] = biological target: T1, ASCT-2 transporter (Rattus norvegicus, UniProt D3ZJ25); experiment: [3H]glutamine uptake concentration dependency; type: cell-based; details: for affinity towards the ASCT-2 transporter (in words): rat F98 cell line
T1 sequence (D3ZJ25 1-555): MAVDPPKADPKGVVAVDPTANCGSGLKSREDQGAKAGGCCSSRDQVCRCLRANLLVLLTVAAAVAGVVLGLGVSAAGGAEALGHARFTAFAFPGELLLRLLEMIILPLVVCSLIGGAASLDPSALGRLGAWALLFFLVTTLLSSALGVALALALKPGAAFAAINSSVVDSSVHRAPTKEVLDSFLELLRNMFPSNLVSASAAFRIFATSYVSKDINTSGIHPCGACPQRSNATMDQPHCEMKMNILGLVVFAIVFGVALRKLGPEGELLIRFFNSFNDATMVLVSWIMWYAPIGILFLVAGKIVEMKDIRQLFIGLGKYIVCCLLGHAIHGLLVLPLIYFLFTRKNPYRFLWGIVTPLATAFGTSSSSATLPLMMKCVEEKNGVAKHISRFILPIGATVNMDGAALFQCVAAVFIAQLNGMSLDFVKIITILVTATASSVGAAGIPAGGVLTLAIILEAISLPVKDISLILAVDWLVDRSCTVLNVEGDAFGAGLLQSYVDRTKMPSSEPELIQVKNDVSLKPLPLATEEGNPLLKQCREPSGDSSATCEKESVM
Method in brief: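 Rat F98 cells grown in DMEM with 10% FCS, 1% L-glutamine and pen/strep, seeded the day before at 125,000 cells/mL. After two HEPES+ washes (pH 7.4), cells took up [3H]-L-glutamine (111 kBq/mL) for 5 min at 37 °C. Glutamine stocks spanned 10–1200 μM, ± non-radioactive test compound. Stopped on ice, NaOH lysis, scintillation counting, BCA protein correction. Ki from Michaelis-Menten Km versus Km,app.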

ASCT-2 = biological target: T2, ASCT-2 (Homo sapiens, UniProt Q15758); experiment: Inhibition of [3H]-L-glutamine uptake in PC-3 cells; type: cell-based; details: 5 min, 37 °C, n=3
T2 sequence (Q15758 1-541): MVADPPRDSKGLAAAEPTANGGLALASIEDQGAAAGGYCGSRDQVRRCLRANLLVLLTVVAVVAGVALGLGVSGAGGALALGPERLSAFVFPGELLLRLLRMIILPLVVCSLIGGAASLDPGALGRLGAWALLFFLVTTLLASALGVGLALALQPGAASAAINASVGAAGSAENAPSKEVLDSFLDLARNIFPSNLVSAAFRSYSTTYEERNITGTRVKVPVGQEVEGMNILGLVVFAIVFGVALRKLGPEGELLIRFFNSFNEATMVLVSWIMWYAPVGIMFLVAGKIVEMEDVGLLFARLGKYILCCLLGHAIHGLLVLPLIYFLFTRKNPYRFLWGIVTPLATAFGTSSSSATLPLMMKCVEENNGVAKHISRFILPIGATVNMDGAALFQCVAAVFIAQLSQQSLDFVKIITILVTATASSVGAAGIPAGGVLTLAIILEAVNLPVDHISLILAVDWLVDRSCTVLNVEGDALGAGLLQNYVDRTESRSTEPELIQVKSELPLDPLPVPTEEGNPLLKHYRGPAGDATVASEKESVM
Method in brief: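 PC-3 cells grown in RPMI with 10% FCS, 1% L-glutamine and pen/strep at 37 °C, 5% CO2, seeded at 175,000 cells/mL the day before. Washed twice in HEPES+ buffer (pH 7.4, 100 mM NaCl, 1 g/L BSA), then given [3H]-L-glutamine (111 kBq/mL) with unlabelled glutamine ± test compound. Stopped on ice with cold PBS+BSA, NaOH-lysed, scintillation-counted, BCA protein-corrected.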

[3] = tested on: SLC1A5 knock-out HEK-293 cell line; experiment: Inhibition of [3H]glutamine uptake in ASCT-2 knock-out HEK-293 cell line; type: cell-based; details: 50 μM glutamine; 5 min, 37 °C; n=3
Method in brief: as §1

ASCT-2 transporter [4] = biological target: T3, ASCT-2 transporter (Homo sapiens, UniProt Q15758); experiment: [3H]glutamine uptake concentration dependency; type: cell-based; details: for affinity towards the ASCT-2 transporter (in words): human PC-3 cell line
T3 sequence (Q15758 1-541): T2 sequence (Q15758 1-541)
Method in brief: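 Human PC-3 cells kept in RPMI with 10% FCS, 1% L-glutamine and pen/strep, plated the prior day at 175,000 cells/mL. Washed twice in HEPES+ (pH 7.4), then 5 min at 37 °C with [3H]-L-glutamine (111 kBq/mL) over a 10–1200 μM glutamine stock series, ± unlabelled test compound. Ice-cold PBS+BSA stop, NaOH lysis, scintillation counting, BCA normalisation. Non-linear Michaelis-Menten fits; Ki from Km and Km,app at inhibitor concentration.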

LogD7.4 determination = type: physicochemical; details: n=3
Method in brief: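 1 MBq radiolabelled test compound added to PBS/n-octanol (1:1, V:V), vortexed and spun 10 min at 1100 g. Aliquots of each layer counted in a NaI(Tl) scintillation counter. LogD7.4 taken as log of octanol/PBS count ratio; n=3.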

[5] = In vitro stability in formulation; type: physicochemical; details: 37 °C; analytical HPLC; no degradation products found
Method in brief: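 Radiolabelled test compound held in its formulation at 37 °C for 30, 70, 120 and 180 min after radiosynthesis. Formulation was HPLC eluate (ethanol/10 mM ammonium acetate), diluted with PBS for the biphenyl analogue. At each point 7 MBq was run on analytical C18 HPLC with radio and UV (205 nm) detection at 1.0 mL/min. Runs were isocratic, ethanol/10 mM ammonium acetate 10:90 or 30:70.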

PC-3 xenograft = experiment: Dynamic microPET in PC-3 xenograft model; type: in vivo, mice
Method in brief: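 Male Swiss nu/nu mice (n=5) received 5 × 10^6 PC-3 cells with Matrigel in the right flank at 8 weeks and the left flank a week later; scanned seven weeks post-inoculation. Fasted ≥6 h, isoflurane anaesthesia, 18.5 MBq i.v. via tail vein. 1-h dynamic PET (1-min frames to 25 min, then 5-min), then CT. Manual tumor and leg-muscle ROIs; SUV decay- and syringe-corrected.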

[6] = Biodistribution study in PC-3 inoculated mice; type: in vivo
Method in brief: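 PC-3 flank xenografts in male Swiss nu/nu mice, prepared as for imaging. Seven weeks post-inoculation, 5.0 MBq radiotracer given i.v. via lateral tail vein. Mice killed by cervical dislocation at 20 and 60 min p.i. (n=3 each). Blood drawn by cardiac puncture; organs dissected, rinsed with water, weighed and counted. Results as %ID/g ± SD.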

[7] = reported for glutamine; cited from earlier work
[8] = Swiss nu/nu male mice, PC-3, i.v., 20 min, n=3
[9] = Swiss nu/nu male mice, PC-3, i.v., 60 min, n=3

N[C@@H](CCC(=O)Nc1ccc(-c2ccc(F)cc2)cc1)C(=O)O [FBPG, N5-(4’-fluoro-[1,1’-biphenyl]-4-yl)glutamine]
relative uptake of [3H]glutamine in presence of inhibitor compared to basal uptake, Wild-type HEK-293 [1]: 95 ± 6% | Ki (ASCT-2 transporter [2]): 1420 µM | affinity towards the ASCT-2 transporter (in words) (ASCT-2 transporter [2]): low affinity | relative uptake of [3H]-L-glutamine in presence of inhibitor compared to basal uptake (ASCT-2): 92 ± 1% | relative uptake of [3H]glutamine in presence of inhibitor compared to basal uptake, ASCT-2 KO HEK-293 [3]: 58 ± 9% | Ki (ASCT-2 transporter [4]): 604 µM | affinity towards the ASCT-2 transporter (in words) (ASCT-2 transporter [4]): low affinity

N[C@@H](CCC(=O)Nc1ccc(F)cc1)C(=O)O [FPG, N5-(4-fluorophenyl)glutamine]
relative uptake of [3H]glutamine in presence of inhibitor compared to basal uptake, Wild-type HEK-293 [1]: 96 ± 7% | Ki (ASCT-2 transporter [2]): 850 µM | affinity towards the ASCT-2 transporter (in words) (ASCT-2 transporter [2]): low affinity | relative uptake of [3H]-L-glutamine in presence of inhibitor compared to basal uptake (ASCT-2): 94 ± 9% | relative uptake of [3H]glutamine in presence of inhibitor compared to basal uptake, ASCT-2 KO HEK-293 [3]: 60 ± 7% | Ki (ASCT-2 transporter [4]): 234 µM | affinity towards the ASCT-2 transporter (in words) (ASCT-2 transporter [4]): moderate affinity

N[C@@H](CCC(=O)Nc1ccc(-c2ccc([18F])cc2)cc1)C(=O)O [[^18F]FBPG, [^18F]fluorobiphenylglutamine]
logD7.4 (octanol/PBS ratio at pH 7.4) (LogD7.4 determination): 1.11 ± 0.01 and 1.11 | stability in formulation [5]: at least 3 hours | T/Mmean (mean tumor-to-muscle ratio) (PC-3 xenograft; PC-3 xenograft mice, 18.5 MBq i.v., leg muscle as reference): 1.20 ± 0.15 | SUVmean (mean standardized uptake value) (PC-3 xenograft; PC-3 xenograft mice, 18.5 MBq i.v., tumor ROI): 0.17 ± 0.04 | tumor uptake on PET (in words) (PC-3 xenograft; mice bearing PC-3 xenografts): very low uptake | bone uptake as indication of defluorination (in words) ([6]; PC-3 inoculated mice): No enhanced uptake in the bone | Bladder uptake %ID/g 20 min post-injection [6, 8]: 1.33 ± 0.77 %ID/g | Blood uptake %ID/g 20 min post-injection [6, 8]: 5.49 ± 0.74 %ID/g | Bone uptake %ID/g 20 min post-injection [6, 8]: 0.95 ± 0.20 %ID/g | Brain uptake %ID/g 20 min post-injection [6, 8]: 0.67 ± 0.13 %ID/g | Fat uptake %ID/g 20 min post-injection [6, 8]: 0.92 ± 0.26 %ID/g | Heart uptake %ID/g 20 min post-injection [6, 8]: 2.03 ± 0.47 %ID/g | Kidney uptake %ID/g 20 min post-injection [6, 8]: 11.52 ± 3.91 %ID/g | Large intestine uptake %ID/g 20 min post-injection [6, 8]: 0.39 ± 0.14 %ID/g | Liver uptake %ID/g 20 min post-injection [6, 8]: 7.43 ± 1.80 %ID/g | Lung uptake %ID/g 20 min post-injection [6, 8]: 5.03 ± 1.14 %ID/g | Muscle uptake %ID/g 20 min post-injection [6, 8]: 0.45 ± 0.09 %ID/g | Prostate uptake %ID/g 20 min post-injection [6, 8]: 2.13 ± 1.90 %ID/g | Skin uptake %ID/g 20 min post-injection [6, 8]: 0.79 ± 0.10 %ID/g | Small intestine uptake %ID/g 20 min post-injection [6, 8]: 5.77 ± 5.82 %ID/g | Spleen uptake %ID/g 20 min post-injection [6, 8]: 3.11 ± 0.28 %ID/g | Stomach uptake %ID/g 20 min post-injection [6, 8]: 2.89 ± 1.72 %ID/g | Tumor uptake %ID/g 20 min post-injection [6, 8]: 0.46 ± 0.09 %ID/g | Bladder uptake %ID/g 60 min post-injection [6, 9]: 2.54 ± 1.47 %ID/g | Blood uptake %ID/g 60 min post-injection [6, 9]: 4.24 ± 0.85 %ID/g | Bone uptake %ID/g 60 min post-injection [6, 9]: 0.67 ± 0.14 %ID/g | Brain uptake %ID/g 60 min post-injection [6, 9]: 0.38 ± 0.03 %ID/g | Fat uptake %ID/g 60 min post-injection [6, 9]: 1.21 ± 1.05 %ID/g | Heart uptake %ID/g 60 min post-injection [6, 9]: 1.50 ± 0.52 %ID/g | Kidney uptake %ID/g 60 min post-injection [6, 9]: 14.46 ± 1.71 %ID/g | Large intestine uptake %ID/g 60 min post-injection [6, 9]: 0.53 ± 0.07 %ID/g | Liver uptake %ID/g 60 min post-injection [6, 9]: 4.44 ± 0.83 %ID/g | Lung uptake %ID/g 60 min post-injection [6, 9]: 3.75 ± 0.43 %ID/g | Muscle uptake %ID/g 60 min post-injection [6, 9]: 0.48 ± 0.28 %ID/g | Prostate uptake %ID/g 60 min post-injection [6, 9]: 2.60 ± 1.12 %ID/g | Skin uptake %ID/g 60 min post-injection [6, 9]: 0.57 ± 0.10 %ID/g | Small intestine uptake %ID/g 60 min post-injection [6, 9]: 19.10 ± 4.83 %ID/g | Spleen uptake %ID/g 60 min post-injection [6, 9]: 2.07 ± 0.26 %ID/g | Stomach uptake %ID/g 60 min post-injection [6, 9]: 0.85 ± 0.01 %ID/g | Tumor uptake %ID/g 60 min post-injection [6, 9]: 0.42 ± 0.09 %ID/g

NC(=O)CC[C@H](N)C(=O)O [glutamine]
logD7.4 [7]: −3.64
